Laboratory results reported in ChEMBL document CHEMBL4513216, “Probing the Open Global Health Chemical Diversity Library for Multistage-Active Starting Points for Next-Generation Antimalarials” (ACS Infect Dis, 2020).

Assay: Toxicity liver stage against HepG2, at 10uM
Assay type: cell-based
Parameters: test concentration 10 uM, cell line HepG2-A16-CD81EGFP
Details: human, HepG2-A16-CD81EGFP cells; read-out: INHIBITION
Summary of the method: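 Uninfected HepG2-A16-CD81EGFP cells, 3 × 10^3 per well, 1536-well, plated on prespotted compound at 10 μM final, parasite-free screening media added to match infected plates; puromycin 10 μM positive, DMSO 0.5% negative; run in parallel with 48 h PbLuc assay at 37 °C, 5% CO2; viability by CellTiter-Glo luminescence, normalized to controls.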

| SMILES | cytotoxicity at 10 µM [%] |
| --- | --- |
| CCn1cc(-c2nn3c(C(C)C)nnc3s2)c(C)n1 | -14.6 |
| CC(C)n1ncc2c1NC(=O)CSC2C(F)(F)F (configuration not stated) | -11.1 |
| Cc1noc(-c2ccc(N3CCCC(C(N)=O)C3)nc2)n1 (configuration not stated) | 9.36 |
| O=C1C[C@H]2[C@@H](CCN2C(=O)Cc2cccs2)N1CC1CC1 | 3.2 |
| COCCN1C(=O)CC[C@@H]2[C@H]1CCN2C(=O)N(C)C | 10.7 |
| CCS(=O)(=O)N1Cc2nccn2CC(CN2CCCC2)C1 (configuration not stated) | -124 |
| CC(C)NC(=O)c1cc2c(nc1N(C)C)CCN(S(=O)(=O)C1CC1)CC2 | -149 |
| CC(C)(C)n1ncc2c1NC(=O)CC2c1ccsc1 (configuration not stated) | 20.4 |
| COc1cccc(CNCc2ccc(F)cc2Cl)c1O | -3.3 |
| Cc1nc(N2CCN(C(=O)C3CC3)CC2)c2c(n1)c(C)nn2C | 5.42 |
| Cc1n[nH]c(C)c1-c1cnc(CC2CCCN(S(C)(=O)=O)C2)cn1 (configuration not stated) | -7.3 |
| Cc1cc(F)cc2c(NCC(C)(C)C(N)=O)c(C#N)cnc12 | -3.25 |
| CSCC(C)NS(=O)(=O)c1ccc(C)c(N(C)C)c1 (configuration not stated) | -3.25 |
| CCOCCCNc1nc(CS(=O)(=O)c2ccccc2)cs1 | 9.75 |
| Cc1ccc(CN(C(=O)NCC2CCS(=O)(=O)C2)C2CC2)o1 (configuration not stated) | -144 |
| CC(C)CC(=O)N1Cc2ccccc2CC1C(=O)Nc1nncs1 (configuration not stated) | -154 |
| COc1ccccc1NC(=O)CCNC(=O)c1ccoc1 | 1.66 |
| Cc1c(F)cccc1S(=O)(=O)N(C)CC(C)O (configuration not stated) | 4.98 |
| Cc1cnn(CCNCC(=O)Nc2ccc(Br)cn2)c1 | 1.9 |
| CCOc1cc(NC(=O)N2CCC3(CCOCC3)C2)ccc1C | 2.89 |
| CC1CCc2sc(C(=O)Nc3cnn(C)c3)cc2C1 (configuration not stated) | 9.48 |

| SMILES | cytotoxicity at 10 µM [%] |
| --- | --- |
| CC(C)c1csc(NC(=O)NC2CCCN(c3cnn(C)c3)C2)n1 (configuration not stated) | 15 |
| COC(=O)c1ccc(N2CCN(C(=O)C(C)C)C(C)C2)cc1 (configuration not stated) | -10.4 |
| COc1ccc2c(c1)CCCN2C(=O)CNCC1CN(C)CCO1 (configuration not stated) | 4.78 |
| Cc1ccc(C(=O)N(Cc2ccc(F)cc2)C2CC2)c(=O)[nH]1 | -1.4 |
| Cn1cc(C2CCCN2CC(=O)N(CCC#N)Cc2ccco2)cn1 (configuration not stated) | -6.18 |
| O=C(Cn1cccnc1=O)NCC1Cc2ccccc2O1 (configuration not stated) | -4.62 |
| Cc1cc(CN(C)C(=O)NCc2ccnc(OC3CCCC3)c2)no1 | 9.52 |
| COc1c(C)cnc(CNC(=O)c2cc(C)nc3onc(C)c23)c1C | -0.947 |
| CCOCCC1(CNC(=O)c2ccncc2)CCC1 | 4.11 |
| CC(=O)NCCCOc1c(C)cccc1Cl | 0.238 |
| O=C(NCc1cccc(N2CC=CC2)c1)NC1CC1 | 9.34 |
| CC(C)CNC(=O)Nc1cccc(CN2CCOC2=O)c1 | -1.1 |
| COC(=O)NCC(=O)NC1CC(C)(C)Cc2oc(C)cc21 (configuration not stated) | -20.8 |
| COCCN1CCN(CC(=O)N(C)Cc2ccsc2)CC1C (configuration not stated) | -127 |
| CN(Cc1cnn(C)c1)C(=O)C1COCC(=O)N1Cc1ccccc1 (configuration not stated) | -4.33 |
| CCCN(C(=O)c1cc2c([nH]c1=O)CCCC2=O)C1CCCCC1 | -0.708 |
| CC(C)(O)CN1CCN(C(=O)COCC2CC2)CC1 | -9.17 |
| CC1CN(c2ccc(CNC(=O)NCc3ccoc3)cn2)CCO1 (configuration not stated) | 4.38 |
| COc1ccc(CCN(C)C(=O)c2cc(C(C)=O)c[nH]2)cc1OC | 5.38 |
| CCc1cnc(N2CCN(Cc3ccon3)CC2)s1 | 1.16 |
| CC(O)CN1CCC(CN(C)Cc2cc(C#N)ccc2F)CC1 (configuration not stated) | 2.05 |

| SMILES | cytotoxicity at 10 µM [%] |
| --- | --- |
| COc1ccc(Br)cc1CCC(=O)N1CCSCC1 | 5.48 |
| CS(=O)(=O)N1CCCN(c2nccn3cnnc23)CC1 | -8.85 |
| Cc1cnn(CCNCc2ccc(OCc3csc(C)n3)cc2)c1 | -6.32 |
| Cc1ccc(-c2ccnc3cc(CC(=O)N4CCN(C)CC4)nn23)cc1 | -1.72 |
| O=C(NCc1cccnc1N1CCc2ccccc2C1)c1cc(=O)[nH][nH]1 | 6.99 |
| CN(Cc1ccc(C2CC(=O)Nc3n[nH]cc32)o1)S(C)(=O)=O (configuration not stated) | -13.8 |
| CC(C)[C@@H]1CN(Cc2cnc3c(S(C)(=O)=O)cnn3c2)C[C@H]1N(C)C | -3.5 |
| OC[C@H]1CN(Cc2c(Cl)cncc2Cl)C[C@H]1CN1CCOCC1 | -107 |
| COc1nc2c(cc1C(=O)NC(C)Cc1cc(C)n[nH]1)CCC2 (configuration not stated) | -137 |
| CCSc1ncc(CN2CCN(c3ncc(C)c(N)n3)CC2)cn1 | -4.65 |
| Cc1cc(CNC(=O)C2CCN(CC(N)=O)CC2)cc(C)n1 | -3.06 |
| CN(CCc1noc(C2CC2)n1)C(=O)CN1C(=O)COc2ccccc21 | -141 |
| COCCN(Cc1cnn(C)c1)c1nc(C)nc2sccc12 | -138 |
| Cc1nccc(-c2ccccc2)c1C(=O)N1CC[C@](C)(O)[C@H](C)C1 | 3.41 |
| COc1cc(N2CCCC(c3nccn3Cc3cscn3)C2)nc(N)n1 (configuration not stated) | -4.66 |
| O=C(c1cncc(N2CCC3(CCNCC3)CC2)n1)N1CCCC1 | -14.6 |
| CC(C)C(Sc1nncn1C1CC1)C(=O)NCc1cccnc1 (configuration not stated) | -6.86 |
| CC(C)Cn1cc(NC(=O)N2CCCC2)cn1 | -5.28 |
| COCCCNC(=O)Nc1ccc(-n2cncn2)c(C(F)(F)F)c1 | -6.98 |
| CC(C)c1ccc(OCCC(=O)N2CCC(C(=O)N(C)C)CC2)cc1 | -17.5 |
| CS(=O)(=O)CCN1CCCC1c1noc(C2CC2)n1 (configuration not stated) | -6.82 |

| SMILES | cytotoxicity at 10 µM [%] |
| --- | --- |
| CC(C)(C)c1n[nH]c(C2CN(Cc3nnc(C4CCC4)o3)CCO2)n1 (configuration not stated) | -8.24 |
| CC(O)(CN1CCC(O)CC1)c1cccc(C(F)(F)F)c1 (configuration not stated) | -0.0552 |
| CCCc1noc(CNC2CCCN(Cc3noc(C4CC4)n3)C2)n1 (configuration not stated) | -13.5 |
| CCOCc1cc(CN2CCn3c(CO)nnc3C2)ccc1OC | -37.2 |
| COCC1c2c(cnn2CC2CC2)CCN1Cc1ccsc1 (configuration not stated) | 6.75 |
| CC(C)c1cc(=O)[nH]c(C(C)(C)N)n1 | -1.05 |
| O=C(COC[C@H]1CC[C@H]2[C@H](CCN2c2ccccn2)O1)N1CCCC1 | 0.748 |
| CC(C)Nc1nc2c(cc1C(=O)NCC1CC1)CCN(S(C)(=O)=O)CC2 | -1.48 |
| CN(C)CCN1C(=O)CCC12CCCN(C(=O)C1CC=CC1)CC2 (configuration not stated) | 3.7 |
| CCN1CCC2(CN(C(=O)N(C)C)CC23CCN(CC2CC2)CC3)C1=O (configuration not stated) | 0.199 |
| Cc1ccc(CN2Cc3nnn(C)c3C(COCc3ccccn3)C2)s1 (configuration not stated) | 7.8 |
| Cc1nc(CN2C(=O)CCC23CCN(c2ncccn2)CC3)cs1 | -7.71 |
| CC(=O)N1CCC2(CC1)CC(N1CCOCC1)c1ccc(C)cc12 (configuration not stated) | -137 |
| CC(=O)N(C)Cc1nn(C)c2c1CN(Cc1ccsc1)C2 | -134 |
| CCn1cc(-n2cc3nc(N4CCOCC4)[nH]cc-3c2=O)cn1 | 3.43 |
| CCCn1nccc1NC(=O)CN1CCn2c(nnc2C2CC2)C1 | -8 |
| COC(=O)Cn1c(=O)[nH]c2cn(-c3ccc(Br)cc3)c(=O)n21 | 1.4 |
| COCc1cccc(C(=O)N2C[C@@H]3CC[C@H]2CN(Cc2cscn2)C3)n1 | 5.01 |
| Cc1noc(C)c1C(=O)N1C[C@@H]2CC[C@H]1CN(c1cnccn1)C2 | 8.32 |
